# Biological target: T1, Guanine nucleotide-binding protein G(i) subunit alpha-1 (Homo sapiens, UniProt P63096)
# Test: Concentration required to stimulate binding of [35S]GTP-gamma-S, with G alpha i1
# Format: functional
# Procedure, shortened: (§1)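 His-tagged recombinant Gαi subunits were expressed in E. coli BL21/DE3 and purified by IMAC. 3 pmol of subunit, native or in lipid vesicles, was incubated 30 min at 30 °C with 0.1 μM [35S]GTPγS in 50 mM Hepes-NaOH, 1 mM EDTA, 1 mM DTT and 100 μM MgSO4. The reaction was stopped with ice-cold buffer and filtered on cellulose nitrate. EC50 came from 1×10^-7 to 1×10^-4 M (eight concentrations).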
# T1 sequence (P63096 whole entry): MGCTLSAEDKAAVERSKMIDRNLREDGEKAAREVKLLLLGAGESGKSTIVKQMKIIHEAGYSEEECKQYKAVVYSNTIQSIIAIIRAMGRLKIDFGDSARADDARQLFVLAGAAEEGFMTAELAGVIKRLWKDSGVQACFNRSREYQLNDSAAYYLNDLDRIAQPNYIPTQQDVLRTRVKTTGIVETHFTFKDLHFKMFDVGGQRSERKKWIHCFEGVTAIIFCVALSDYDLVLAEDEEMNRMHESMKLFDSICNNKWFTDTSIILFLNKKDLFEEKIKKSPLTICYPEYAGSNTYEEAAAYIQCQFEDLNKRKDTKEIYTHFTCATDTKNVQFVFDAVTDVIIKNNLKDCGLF
row,EC50,SMILES
1,36.4 µM,CCCCCCCCCCCCCNC1CCNCC1
2,35.7 µM,CCCCCCCCCCCCCCCCCN1CCC(C2CCNCC2)CC1
3,451 µM,CCCCCCCCCCCCCCCN1CCC(CCC2CCNCC2)CC1
4,28.6 µM,CCCCCCCCCCCCCCC(=O)N1CCN(N)CC1
5,21.1 µM,CCCCCCCCCCCCCN1CCC(C2CCNCC2)CC1
6,6 µM,CCCCCCCCCCCCCCC(=O)N1CCC(C2CCN(C)CC2)CC1
7,17.6 µM,CCCCCCCCCCCCC(=O)N1CCC(C2CCNCC2)CC1
8,18.4 µM,CCCCCCCCCCCCCCCNC(=O)C1CCN(CCN)CC1
9,6.4 µM,CCCCCCCCCCCCCCCNC(=O)C1CCNCC1
10,6.6 µM,CCCCCCCCCCCCCCC(=O)N1CCC(CCC2CCNCC2)CC1
11,20.1 µM,CCCCCCCCCCCCCCC(=O)N1CCC(CCC2CCN(C)CC2)CC1
12,10.6 µM,CCCCCCCCCCCCCCCNCC1CCNCC1

# Biological target: T2, Guanine nucleotide-binding protein G(i) subunit alpha-3 (Homo sapiens, UniProt P08754)
# T2 sequence (P08754 whole entry): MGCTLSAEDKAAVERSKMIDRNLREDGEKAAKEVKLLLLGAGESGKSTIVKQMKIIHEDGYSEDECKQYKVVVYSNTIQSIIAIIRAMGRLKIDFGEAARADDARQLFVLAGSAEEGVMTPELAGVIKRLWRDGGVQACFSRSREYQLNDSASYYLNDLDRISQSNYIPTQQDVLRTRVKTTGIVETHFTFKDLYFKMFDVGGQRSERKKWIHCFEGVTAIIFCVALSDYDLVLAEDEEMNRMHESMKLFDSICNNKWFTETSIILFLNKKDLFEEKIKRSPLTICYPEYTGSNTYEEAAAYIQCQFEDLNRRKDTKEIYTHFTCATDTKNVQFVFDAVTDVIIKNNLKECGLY
# Test: Percent stimulation of [35S]GTP-gamma-S, binding to G alpha i3 at 5E-5 M of basal for 30 minutes
# Format: functional
# Procedure, shortened: (§2)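 Recombinant His-tagged Gαi subunit (3 pmol, native or in lipid vesicles) was incubated with compound at 5×10^-5 M and 0.1 μM [35S]GTPγS, 30 min at 30 °C, in 50 mM Hepes-NaOH, 1 mM EDTA, 1 mM DTT, 100 μM MgSO4. Filter-bound GTPγS after ice-cold stop and cellulose-nitrate filtration is expressed as percent of basal.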
row,Stimulation,SMILES
1,80%,CCCCCCCCCCCCCCCN1CCC(C2CCN(C)CC2)CC1
2,2000%,CCCCCCCCCCCCCNC1CCNCC1
3,97%,CCCCCCCCCCCCCCCCCN1CCC(C2CCN(C)CC2)CC1
4,102%,CCCCCCCCCCCCCCCN1CCC(CCC2CCN(C)CC2)CC1
5,5660%,CCCCCCCCCCCCCCCCCN1CCC(C2CCNCC2)CC1
6,2400%,CCCCCCCCCCCCCCCN1CCC(CCC2CCNCC2)CC1
7,391%,COc1ccccc1CN1CCC(C2CCNCC2)CC1
8,211%,CCCCCCCCCCCCCCC(=O)N1CCN(N)CC1
9,406%,CCCCCCCCCCCCCN1CCC(C2CCNCC2)CC1
10,265%,CCCCCCCCCCCCCCC(=O)N1CCC(C2CCN(C)CC2)CC1
11,1180%,CCCCCCCCCCCCC(=O)N1CCC(C2CCNCC2)CC1
12,2720%,CCCCCCCCCCCCCCCNC(=O)C1CCN(CCN)CC1
13,986%,CCCCCCCCCCCCCCCNC(=O)C1CCNCC1
14,75%,CCCCCCCCCCCCC(=O)N1CCC(C2CCN(C)CC2)CC1
15,1090%,CCCCCCCCCCCCCCC(=O)N1CCC(CCC2CCNCC2)CC1
16,815%,CCCCCCCCCCCCCCC(=O)N1CCC(CCC2CCN(C)CC2)CC1
17,1930%,CCCCCCCCCCCCCCCNCC1CCNCC1

# Biological target: T3, Guanine nucleotide-binding protein G(o) subunit alpha (Homo sapiens, UniProt P09471)
# Test: Concentration required to stimulate binding of [35S]GTP-gamma-S, with G alpha o1
# Format: functional
# Procedure, shortened: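 Gαo: His-tagged recombinant subunit from E. coli BL21/DE3, IMAC-purified. 3 pmol, native or vesicle-reconstituted, incubated 30 min at 20 °C with 0.1 μM [35S]GTPγS in Hepes-NaOH/EDTA/DTT/100 μM MgSO4 mix. The reaction was stopped with ice-cold Tris/MgCl2/NaCl buffer, filtered on cellulose nitrate and washed. EC50 was derived from eight concentrations spanning 1×10^-7 to 1×10^-4 M.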
# Target sequence in this assay (P09471 whole entry): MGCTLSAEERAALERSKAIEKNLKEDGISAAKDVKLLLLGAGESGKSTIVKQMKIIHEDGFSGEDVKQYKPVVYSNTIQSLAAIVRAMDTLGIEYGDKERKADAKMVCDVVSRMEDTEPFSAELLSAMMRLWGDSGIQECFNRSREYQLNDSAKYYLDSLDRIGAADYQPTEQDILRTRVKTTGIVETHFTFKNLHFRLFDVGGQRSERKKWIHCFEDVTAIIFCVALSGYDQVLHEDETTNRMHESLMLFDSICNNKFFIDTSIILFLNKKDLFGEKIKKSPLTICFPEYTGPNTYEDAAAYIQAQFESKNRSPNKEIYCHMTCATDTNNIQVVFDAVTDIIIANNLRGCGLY
row,EC50,SMILES
1,25.5 µM,CCCCCCCCCCCCCNC1CCNCC1
2,13.4 µM,CCCCCCCCCCCCCCCCCN1CCC(C2CCNCC2)CC1
3,10.5 µM,CCCCCCCCCCCCCCCN1CCC(CCC2CCNCC2)CC1
4,374 µM,CCCCCCCCCCCCCCC(=O)N1CCN(N)CC1
5,27.1 µM,CCCCCCCCCCCCCN1CCC(C2CCNCC2)CC1
6,34.9 µM,CCCCCCCCCCCCCCC(=O)N1CCC(C2CCN(C)CC2)CC1
7,18.1 µM,CCCCCCCCCCCCC(=O)N1CCC(C2CCNCC2)CC1
8,16.9 µM,CCCCCCCCCCCCCCCNC(=O)C1CCN(CCN)CC1
9,8.2 µM,CCCCCCCCCCCCCCCNC(=O)C1CCNCC1
10,6.1 µM,CCCCCCCCCCCCCCC(=O)N1CCC(CCC2CCNCC2)CC1
11,12.5 µM,CCCCCCCCCCCCCCC(=O)N1CCC(CCC2CCN(C)CC2)CC1
12,12.4 µM,CCCCCCCCCCCCCCCNCC1CCNCC1

# Biological target: T2, Guanine nucleotide-binding protein G(i) subunit alpha-3
# Test: Concentration required to stimulate binding of [35S]GTP-gamma-S, with G alpha i3
# Format: functional
# Procedure, shortened: as §1
row,EC50,SMILES
1,18.8 µM,CCCCCCCCCCCCCNC1CCNCC1
2,41.5 µM,CCCCCCCCCCCCCCCCCN1CCC(C2CCNCC2)CC1
3,8050 µM,CCCCCCCCCCCCCCCN1CCC(CCC2CCNCC2)CC1
4,38.8 µM,COc1ccccc1CN1CCC(C2CCNCC2)CC1
5,24.6 µM,CCCCCCCCCCCCCCC(=O)N1CCN(N)CC1
6,21.2 µM,CCCCCCCCCCCCCN1CCC(C2CCNCC2)CC1
7,17.9 µM,CCCCCCCCCCCCCCC(=O)N1CCC(C2CCN(C)CC2)CC1
8,12.1 µM,CCCCCCCCCCCCC(=O)N1CCC(C2CCNCC2)CC1
9,19 µM,CCCCCCCCCCCCCCCNC(=O)C1CCN(CCN)CC1
10,5.9 µM,CCCCCCCCCCCCCCCNC(=O)C1CCNCC1
11,6.3 µM,CCCCCCCCCCCCCCC(=O)N1CCC(CCC2CCNCC2)CC1
12,6.1 µM,CCCCCCCCCCCCCCC(=O)N1CCC(CCC2CCN(C)CC2)CC1
13,11.4 µM,CCCCCCCCCCCCCCCNCC1CCNCC1

# Biological target: T3, Guanine nucleotide-binding protein G(o) subunit alpha
# Test: Percent stimulation of [35S]GTP-gamma-S, binding to G alpha o1 at 5E-5 M of basal for 30 minutes
# Format: functional
# Procedure, shortened: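 With Gαo (3 pmol recombinant His-tagged subunit, native or vesicle-reconstituted), binding of 0.1 μM [35S]GTPγS was measured during 30 min at 20 °C with compound at 5×10^-5 M, in Hepes-NaOH buffer with EDTA, DTT and 100 μM MgSO4. Samples were filtered on cellulose nitrate, and the value is percent of basal binding.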
# Target sequence in this assay (P09471 2-354 limits assumed): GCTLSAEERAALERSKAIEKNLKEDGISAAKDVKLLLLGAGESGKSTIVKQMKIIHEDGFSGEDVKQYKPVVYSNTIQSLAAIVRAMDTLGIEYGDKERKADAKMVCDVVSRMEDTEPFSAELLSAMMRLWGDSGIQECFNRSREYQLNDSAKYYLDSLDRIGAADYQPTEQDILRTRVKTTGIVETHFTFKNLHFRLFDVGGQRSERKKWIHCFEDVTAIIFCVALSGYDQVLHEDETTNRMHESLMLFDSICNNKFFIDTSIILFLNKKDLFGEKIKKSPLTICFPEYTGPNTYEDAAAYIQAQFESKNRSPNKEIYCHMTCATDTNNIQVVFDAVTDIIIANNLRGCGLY
row,Stimulation,SMILES
1,93%,CCCCCCCCCCCCCCCN1CCC(C2CCN(C)CC2)CC1
2,2350%,CCCCCCCCCCCCCNC1CCNCC1
3,99%,CCCCCCCCCCCCCCCCCN1CCC(C2CCN(C)CC2)CC1
4,132%,CCCCCCCCCCCCCCCN1CCC(CCC2CCN(C)CC2)CC1
5,3480%,CCCCCCCCCCCCCCCCCN1CCC(C2CCNCC2)CC1
6,5010%,CCCCCCCCCCCCCCCN1CCC(CCC2CCNCC2)CC1
7,129%,COc1ccccc1CN1CCC(C2CCNCC2)CC1
8,194%,CCCCCCCCCCCCCCC(=O)N1CCN(N)CC1
9,913%,CCCCCCCCCCCCCN1CCC(C2CCNCC2)CC1
10,531%,CCCCCCCCCCCCCCC(=O)N1CCC(C2CCN(C)CC2)CC1
11,1500%,CCCCCCCCCCCCC(=O)N1CCC(C2CCNCC2)CC1
12,3350%,CCCCCCCCCCCCCCCNC(=O)C1CCN(CCN)CC1
13,2270%,CCCCCCCCCCCCCCCNC(=O)C1CCNCC1
14,126%,CCCCCCCCCCCCC(=O)N1CCC(C2CCN(C)CC2)CC1
15,724%,CCCCCCCCCCCCCCC(=O)N1CCC(CCC2CCNCC2)CC1
16,742%,CCCCCCCCCCCCCCC(=O)N1CCC(CCC2CCN(C)CC2)CC1
17,4160%,CCCCCCCCCCCCCCCNCC1CCNCC1

# Biological target: T1, Guanine nucleotide-binding protein G(i) subunit alpha-1
# Test: Percent stimulation of [35S]GTP-gamma-S, binding to G alpha i1 at 5E-5 M of basal for 30 minutes
# Format: functional
# Procedure, shortened: as §2
row,Stimulation,SMILES
1,97%,CCCCCCCCCCCCCCCN1CCC(C2CCN(C)CC2)CC1
2,1480%,CCCCCCCCCCCCCNC1CCNCC1
3,81%,CCCCCCCCCCCCCCCCCN1CCC(C2CCN(C)CC2)CC1
4,86%,CCCCCCCCCCCCCCCN1CCC(CCC2CCN(C)CC2)CC1
5,5690%,CCCCCCCCCCCCCCCCCN1CCC(C2CCNCC2)CC1
6,2460%,CCCCCCCCCCCCCCCN1CCC(CCC2CCNCC2)CC1
7,60%,COc1ccccc1CN1CCC(C2CCNCC2)CC1
8,173%,CCCCCCCCCCCCCCC(=O)N1CCN(N)CC1
9,755%,CCCCCCCCCCCCCN1CCC(C2CCNCC2)CC1
10,392%,CCCCCCCCCCCCCCC(=O)N1CCC(C2CCN(C)CC2)CC1
11,950%,CCCCCCCCCCCCC(=O)N1CCC(C2CCNCC2)CC1
12,2630%,CCCCCCCCCCCCCCCNC(=O)C1CCN(CCN)CC1
13,973%,CCCCCCCCCCCCCCCNC(=O)C1CCNCC1
14,84%,CCCCCCCCCCCCC(=O)N1CCC(C2CCN(C)CC2)CC1
15,845%,CCCCCCCCCCCCCCC(=O)N1CCC(CCC2CCNCC2)CC1
16,577%,CCCCCCCCCCCCCCC(=O)N1CCC(CCC2CCN(C)CC2)CC1
17,2460%,CCCCCCCCCCCCCCCNCC1CCNCC1
